Measurements as given in ChEMBL document CHEMBL4334459, “Identification of α-Mangostin as a Potential Inhibitor of Microtubule Affinity Regulating Kinase 4” (J Nat Prod, 2019).
Active and inactive are the calls of the source. No cut-off for these calls is given here.

Assays:
[1] = molecular target: T1, MAP/microtubule affinity-regulating kinase 4 (Homo sapiens) (UniProt Q96L34); assay: Inhibition of recombinant human MARK4 at 10 uM incubated for 2 hrs by [gamma32P]ATP assay
T1 sequence (whole entry): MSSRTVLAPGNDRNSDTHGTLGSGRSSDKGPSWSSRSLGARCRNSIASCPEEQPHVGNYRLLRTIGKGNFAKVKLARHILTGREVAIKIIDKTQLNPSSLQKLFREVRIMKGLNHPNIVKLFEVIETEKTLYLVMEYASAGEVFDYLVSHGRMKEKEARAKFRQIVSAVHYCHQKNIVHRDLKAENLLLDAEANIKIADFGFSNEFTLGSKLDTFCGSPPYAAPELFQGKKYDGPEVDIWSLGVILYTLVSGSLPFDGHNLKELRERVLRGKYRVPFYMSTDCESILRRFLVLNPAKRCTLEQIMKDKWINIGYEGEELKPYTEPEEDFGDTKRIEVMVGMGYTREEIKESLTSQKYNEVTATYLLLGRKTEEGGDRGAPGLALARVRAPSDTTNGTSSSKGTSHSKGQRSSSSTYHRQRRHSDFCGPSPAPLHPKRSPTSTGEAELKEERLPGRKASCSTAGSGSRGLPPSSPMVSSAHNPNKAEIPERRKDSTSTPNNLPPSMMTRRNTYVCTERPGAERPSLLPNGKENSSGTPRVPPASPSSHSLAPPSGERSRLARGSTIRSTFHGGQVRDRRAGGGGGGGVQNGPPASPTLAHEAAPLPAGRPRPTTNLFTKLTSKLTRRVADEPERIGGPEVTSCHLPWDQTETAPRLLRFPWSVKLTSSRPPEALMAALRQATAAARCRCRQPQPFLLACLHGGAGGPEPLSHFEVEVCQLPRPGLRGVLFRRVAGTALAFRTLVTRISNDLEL
Procedure, shortened: (§1)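 Recombinant human MARK4 was incubated 2 h at 37 °C with 1 mM cold ATP plus [γ-32P]ATP (222 TBq mmol−1), with or without compound. Released 32Pi was separated from ATP by TLC, and spots were quantified as % ATP hydrolysis relative to a 100 nM enzyme positive control. Screening was at a single 10 μM; dose-response used 0.5−10 μM.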

[2] = molecular target: T1, MAP/microtubule affinity-regulating kinase 4 (Homo sapiens); assay: (§2) Inhibition of recombinant human MARK4 incubated for 2 hrs by [gamma32P]ATP assay; procedure, shortened: as §1
[3] = molecular target: T2, MAP/microtubule affinity-regulating kinase 4 (Homo sapiens, UniProt Q96L34); assay: as §2; procedure, shortened: as §1
T2 sequence (Q96L34 whole entry): T1 sequence (whole entry)

[4] = molecular target: T1, MAP/microtubule affinity-regulating kinase 4 (Homo sapiens); assay: Inhibition of MARK4 in human SH-SY5Y cells assessed as reduction in tau phosphorylation at IC50 after 24 hrs by flow cytometric analysis; type: cell-based
Procedure, shortened: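 SH-SY5Y cells were grown in 1:1 EMEM/F12 with 10% FBS and incubated with IC50 compound. After 24 h, about 1 × 10^6 cells were collected, fixed, and stained with anti-tau primary antibody for 2−3 h at 25 °C. Phospho-tau signal was read by flow cytometry against untreated cells.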

[5] = molecular target: T1, MAP/microtubule affinity-regulating kinase 4 (Homo sapiens); assay: Binding affinity to recombinant human MARK 4 by fluorescence based Stem-Volme plot analysis
Procedure, shortened: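 Intrinsic fluorescence of recombinant MARK4 (10 μM) was titrated with increasing ligand, using excitation at 280 nm and emission recorded from 300−400 nm. Quenching was fitted to a modified Stern−Volmer equation, log(Fo−F)/F = log Ka + n log[L]. Ka came from the intercept and n from the slope. Three independent triplicate titrations were averaged.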

[6] = test system: MCF7; assay: Antiproliferative activity against human MCF7 cells assessed as reduction in cell viability after 48 hrs by MTT assay; type: functional, cell-based; conditions: MCF7, 48 h
Procedure, shortened: (§3)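 Cells plated at 9000−10 000 cells/well, grown 24 h, then exposed to 0−50 μM compound for 48 h at 37 °C in 5% CO2, followed by a standard MTT read-out. HEK-293, MCF-7 and HepG2 were kept in DMEM with 10% heat-inactivated FBS and 1% penicillin−streptomycin. Viability is expressed as % of control, mean ± SD, n = 3. Paclitaxel served as positive control.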

[7] = test system: HepG2; assay: Antiproliferative activity against human HepG2 cells assessed as reduction in cell viability after 48 hrs by MTT assay; type: functional, cell-based; conditions: HepG2, 48 h; procedure, shortened: as §3
[8] = test system: HEK293; assay: Cytotoxicity against human HEK293 cells assessed as reduction in cell viability upto 50 uM after 48 hrs by MTT assay; type: cell-based; conditions: hek293, 48 h; procedure, shortened: as §3
[9] = test system: MCF7; assay: Induction of apoptosis in human MCF7 cells assessed as viable cells at IC50 after 24 hrs by annexin V-FITC/propidium iodide staining based Flow cytometric analysis (reference value: 99.99%); type: functional
[10] = test system: MCF7; assay: Induction of apoptosis in human MCF7 cells assessed as apoptotic cells at IC50 after 24 hrs by annexin V-FITC/propidium iodide staining based Flow cytometric analysis (reference value: 0.01%); type: functional
[11] = test system: HepG2; assay: Induction of apoptosis in human HepG2 cells assessed as viable cells at IC50 after 24 hrs by annexin V-FITC/propidium iodide staining based Flow cytometric analysis (reference value: 97.32%); type: functional
[12] = test system: HepG2; assay: Induction of apoptosis in human HepG2 cells assessed as apoptotic cells at IC50 after 24 hrs by annexin V-FITC/propidium iodide staining based Flow cytometric analysis (reference value: 2.68%); type: functional
[13] = test system: MCF7; assay: Induction of cell cycle arrest in human MCF7 cells assessed as accumulation at G0/G1 phase at IC50 after 24 hrs by propidium iodide staining based Flow cytometric analysis (reference value: 65%); type: functional
[14] = test system: MCF7; assay: Induction of cell cycle arrest in human MCF7 cells assessed as accumulation at S phase at IC50 after 24 hrs by propidium iodide staining based Flow cytometric analysis (reference value: 20%); type: functional
[15] = test system: MCF7; assay: Induction of cell cycle arrest in human MCF7 cells assessed as accumulation at G2 phase at IC50 after 24 hrs by propidium iodide staining based Flow cytometric analysis (reference value: 15%); type: functional
[16] = test system: HepG2; assay: Induction of cell cycle arrest in human HepG2 cells assessed as accumulation at G0/G1 phase at IC50 after 24 hrs by propidium iodide staining based Flow cytometric analysis (reference value: 60%); type: functional
[17] = test system: HepG2; assay: Induction of cell cycle arrest in human HepG2 cells assessed as accumulation at S phase at IC50 after 24 hrs by propidium iodide staining based Flow cytometric analysis (reference value: 25%); type: functional
[18] = test system: HepG2; assay: Induction of cell cycle arrest in human HepG2 cells assessed as accumulation at S phase at IC50 after 24 hrs by propidium iodide staining based Flow cytometric analysis (reference value: 15%); type: functional
[19] = molecular target: T1, MAP/microtubule affinity-regulating kinase 4 (Homo sapiens); assay: Inhibition of MARK4 in human MCF7 cells assessed as reduction in ROS level at IC50 after 5 to 6 hrs by DCFDA staining using spectroflourimetric analysis; type: cell-based
[20] = molecular target: T1, MAP/microtubule affinity-regulating kinase 4 (Homo sapiens); assay: Inhibition of MARK4 in human HepG2 cells assessed as reduction in ROS level at IC50 after 5 to 6 hrs by DCFDA staining using spectroflourimetric analysis; type: cell-based
[21] = test system: MCF7; assay: Inhibition of cell migration in human MCF7 cells at IC50 after 48 hrs by phase contrast inverted microscopic based wound healing assay; type: functional

## O=c1oc2c(O)c(O)cc3c(=O)oc4c(O)c(O)cc1c4c23
[1]
  inhibition: Active

## COc1c(O)cc2oc3cc(O)c(CC=C(C)C)c(O)c3c(=O)c2c1CC=C(C)C [MANGOSTIN]
[1]
  inhibition: Active
[2]
  inhibition: Dose-dependent effect
[3]
  IC50: 1.77 µM
[4]
  inhibition: Active
[5]
  Ka: 5.2 ×10⁷ /M
[6]
  IC50: 9.95 µM
[7]
  IC50: 18.6 µM
[8]
  Activity: Non-Toxic
[9]
  Activity: 74.1%
[10]
  Activity: 25.9%
[11]
  Activity: 80.3%
[12]
  Activity: 19.7%
[13]
  Activity: 83%
[14]
  Activity: 10%
[15]
  Activity: 7%
[16]
  Activity: 75%
[17]
  Activity: 15%
[18]
  Activity: 10%
[19]
  inhibition: Active
[20]
  inhibition: Active
[21]
  inhibition: Active
